What was measured:
[1] = test system: SW-620; assay: Cytotoxicity against human SW620 cells; assay type: functional
[2] = test system: MCF7; assay: Cytotoxicity against human MCF7 cells; assay type: functional
[3] = Cytotoxicity against human 786-O cells; assay type: functional
[4] = test system: PC-3; assay: Cytotoxicity against human PC3 cells; assay type: functional
[5] = test system: HCC 2998; assay: Cytotoxicity against human HCC2998 cells; assay type: functional
[6] = test system: IGROV-1; assay: Cytotoxicity against human IGROV1 cells; assay type: functional
[7] = test system: Saccharomyces cerevisiae; assay: Growth inhibition of POS5-deficient Saccharomyces cerevisiae YPL188W mutant at 20 ug/disc after 24 to 48 hrs by agar diffusion assay; assay type: functional; conditions: read-out: DIZ
In short: (§1)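 S. cerevisiae deletion mutants or wild type grown on YPD, seeded into liquid agar medium at an optical density of 0.1. 6 mm paper discs soaked with methanolic compound solution were placed on the plates and incubated at 30 °C. Growth was checked after 1 and 2 days, and the inhibition zone diameter was recorded in mm.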

[8] = test system: DU-145; assay: Cytotoxicity against human DU145 cells; assay type: functional
[9] = test system: NCI/ADR-RES; assay: Cytotoxicity against human NCI/ADR-RES cells; assay type: functional
[10] = test system: SNB-75; assay: Cytotoxicity against human SNB75 cells; assay type: functional
[11] = test system: COLO 205; assay: Cytotoxicity against human COLO205 cells; assay type: functional
[12] = test system: A498; assay: Cytotoxicity against human A498 cells after 24 hrs by MTT assay; assay type: functional, cell-based; conditions: A498, 24 h
In short: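 MTT assay. Cells were seeded at 50,000 cells/mL in medium with 10% fetal calf serum and grown for two days at 37 °C, 10% CO2. Serial dilutions of compound were then added for 24 h. MTT was added (final 0.5 mg/mL) for 2 h, and the formazan was pelleted, washed, dissolved in isopropanol with 0.4% HCl and read at 590 nm. IC50 is the concentration giving 50% of untreated-control absorbance, taken from dose-response curves; mean of two parallel experiments.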

[13] = test system: SF-295; assay: Cytotoxicity against human SF295 cells; assay type: functional
[14] = test system: Saccharomyces cerevisiae; assay: Growth inhibition of WSC4-deficient Saccharomyces cerevisiae YHL028W mutant at 20 ug/disc 24 to 48 hrs by agar diffusion assay; assay type: functional; conditions: read-out: DIZ; in short: as §1
[15] = test system: A549; assay: Cytotoxicity against human A549 cells; assay type: functional
[16] = test system: OVCAR-4; assay: Cytotoxicity against human OVCAR4 cells; assay type: functional
[17] = test system: SK-OV-3; assay: Cytotoxicity against human SKOV3 cells; assay type: functional
[18] = test system: HL-60; assay: Cytotoxicity against human HL60 cells; assay type: functional
[19] = test system: OVCAR-8; assay: Cytotoxicity against human OVCAR8 cells; assay type: functional
[20] = test system: SK-MEL-2; assay: Cytotoxicity against human SK-MEL-2 cells; assay type: functional
[21] = test system: LOX IMVI; assay: Cytotoxicity against human LOXIMVI cells; assay type: functional
[22] = test system: Saccharomyces cerevisiae; assay: Growth inhibition of COX17-deficient Saccharomyces cerevisiae YLL009C mutant at 20 ug/disc after 24 to 48 hrs by agar diffusion assay; assay type: functional; conditions: read-out: DIZ; in short: as §1
[23] = test system: Saccharomyces cerevisiae; assay: Growth inhibition of GTT2-deficient Saccharomyces cerevisiae YLL060C mutant at 20 ug/disc after 24 to 48 hrs by agar diffusion assay; assay type: functional; conditions: read-out: DIZ; in short: as §1
[24] = test system: HT-29; assay: Cytotoxicity against human HT-29 cells; assay type: functional
[25] = test system: SR; assay: Cytotoxicity against human SR cells; assay type: functional
[26] = test system: Malme-3M; assay: Cytotoxicity against human MALME-3M cells; assay type: functional
[27] = test system: Saccharomyces cerevisiae; assay: Growth inhibition of SOD1-deficient Saccharomyces cerevisiae YJR104C mutant at 20 ug/disc after 24 to 48 hrs by agar diffusion assay; assay type: functional; conditions: read-out: DIZ; in short: as §1
[28] = test system: Saccharomyces cerevisiae; assay: Growth inhibition of GSH2-deficient Saccharomyces cerevisiae YOL049W mutant at 20 ug/disc after 24 to 48 hrs by agar diffusion assay; assay type: functional; conditions: read-out: DIZ; in short: as §1
[29] = test system: MOLT-4; assay: Cytotoxicity against human MOLT4 cells; assay type: functional
[30] = test system: A498; assay: Cytotoxicity against human A498 cells; assay type: functional
[31] = test system: SN12C; assay: Cytotoxicity against human SN12C cells; assay type: functional
[32] = test system: SK-MEL-5; assay: Cytotoxicity against human SK-MEL-5 cells; assay type: functional
[33] = test system: OVCAR-5; assay: Cytotoxicity against human OVCAR5 cells; assay type: functional
[34] = test system: T47D; assay: Cytotoxicity against human T47D cells; assay type: functional
[35] = test system: OVCAR-3; assay: Cytotoxicity against human OVCAR3 cells; assay type: functional
[36] = test system: UACC-62; assay: Cytotoxicity against human UACC62 cells; assay type: functional
[37] = test system: MDA-MB-468; assay: Cytotoxicity against human MDA-MB-468 cells; assay type: functional
[38] = test system: Saccharomyces cerevisiae; assay: Growth inhibition of RCK1-deficient Saccharomyces cerevisiae YGL158W mutant at 20 ug/disc after 24 to 48 hrs by agar diffusion assay; assay type: functional; conditions: read-out: DIZ; in short: as §1
[39] = test system: RPMI-8226; assay: Cytotoxicity against human RPMI8226 cells; assay type: functional
[40] = test system: SF-268; assay: Cytotoxicity against human SF268 cells; assay type: functional
[41] = test system: SF-539; assay: Cytotoxicity against human SF539 cells; assay type: functional

Compound `CC1=C([Se]CC(OC(=O)[C@@H](CO)NC(=O)OC(C)(C)C)C(=O)NC(C)(C)C)C(=O)c2ccccc2C1=O` (stereo partly drawn) has a GI50 [1] of 1.78 µM, an LC50 [1] of 6.31 µM and a TGI ([1]; read-out: pTGI (converted)) of 3.31 µM. The GI50 [2] was 1.74 µM, the LC50 [2] was 8.91 µM and the TGI ([2]; read-out: pTGI (converted)) was 3.98 µM. The GI50 ([3]; 786-0) was 1.95 µM, the LC50 ([3]; 786-0) was 5.89 µM and the TGI ([3]; 786-0, read-out: pTGI (converted)) was 3.39 µM. The GI50 [4] was 1.35 µM, the LC50 [4] was 6.03 µM and the TGI ([4]; read-out: pTGI (converted)) was 2.82 µM. It also gave a GI50 [5] of 1.82 µM, an LC50 [5] of 5.75 µM and a TGI ([5]; read-out: pTGI (converted)) of 3.24 µM. The GI50 [6] was 1.66 µM, the LC50 (concentration killing 50% of cells) [6] was 6.46 µM and the TGI ([6]; read-out: pTGI (converted)) was 3.24 µM. For the same compound, the zone of inhibition at 20 µg/disc [7] was 11 mm, the GI50 [8] was 1.91 µM and the LC50 [8] was 6.03 µM. For the same compound, the TGI ([8]; read-out: pTGI (converted)) was 3.39 µM, the GI50 [9] was 1.62 µM and the TGI ([9]; read-out: pTGI (converted)) was 3.09 µM. For the same compound, the GI50 [10] was 1.29 µM, the LC50 [10] was 5.13 µM and the TGI ([10]; read-out: pTGI (converted)) was 2.57 µM. It also gave a GI50 [11] of 1.82 µM, a CC50 ([11]; read-out: pLC50 (the source's name) (converted)) of 6.03 µM and a TGI ([11]; read-out: pTGI (converted)) of 3.31 µM. It also gave an IC50 [12] of 5 µM, a GI50 [13] of 0.316 µM and an LC50 [13] of 22.4 µM. The TGI ([13]; read-out: pTGI (converted)) was 1.05 µM, the zone of inhibition at 20 µg/disc [14] was 19 mm and the GI50 [15] was 1.82 µM. For the same compound, the LC50 [15] was 89.1 µM, the TGI ([15]; read-out: pTGI (converted)) was 9.33 µM and the GI50 [16] was 1.23 µM. For the same compound, the LC50 [16] was 5.01 µM, the TGI ([16]; read-out: pTGI (converted)) was 2.51 µM and the GI50 [17] was 1.26 µM. For the same compound, the LC50 [17] was 5.13 µM, the TGI ([17]; read-out: pTGI (converted)) was 2.57 µM and the GI50 [18] was 0.871 µM. The LC50 [18] was over 100 µM, the TGI ([18]; read-out: pTGI (converted)) was 3.8 µM and the GI50 [19] was 1.86 µM. For the same compound, the TGI ([19]; read-out: pTGI (converted)) was 3.55 µM, the GI50 [20] was 2.19 µM and the LC50 [20] was 9.55 µM. The TGI ([20]; read-out: pTGI (converted)) was 4.57 µM, the GI50 [21] was 1.58 µM and the LC50 [21] was 5.75 µM. For the same compound, the TGI ([21]; read-out: pTGI (converted)) was 3.02 µM, the zone of inhibition at 20 µg/disc [22] was 13 mm and the zone of inhibition at 20 µg/disc [23] was 21 mm. The GI50 [24] was 2.29 µM, the LC50 [24] was 9.77 µM and the TGI ([24]; read-out: pTGI (converted)) was 4.79 µM. The GI50 [25] was 0.741 µM, the LC50 [25] was over 100 µM and the GI50 [26] was 2.04 µM. It also gave an LC50 [26] of 6.92 µM, a TGI ([26]; read-out: pTGI (converted)) of 3.8 µM and a zone of inhibition at 20 µg/disc [27] of 22 mm. It also gave a zone of inhibition at 20 µg/disc [28] of 18 mm, a GI50 [29] of 0.447 µM and an LC50 [29] of over 100 µM. The GI50 [30] was 3.63 µM, the LC50 (50% lethal concentration) [30] was 39.8 µM and the TGI ([30]; read-out: pTGI (converted)) was 15.1 µM. It also gave a GI50 [31] of 1.86 µM, an LC50 [31] of 6.31 µM and a TGI ([31]; read-out: pTGI (converted)) of 3.39 µM. The GI50 [32] was 1.58 µM, the LC50 [32] was 5.5 µM and the TGI ([32]; read-out: pTGI (converted)) was 2.95 µM. It also gave a GI50 [33] of 2.09 µM, an LC50 [33] of 6.61 µM and a TGI ([33]; read-out: pTGI (converted)) of 3.72 µM. The GI50 [34] was 0.331 µM, the LC50 [34] was 8.91 µM and the TGI ([34]; read-out: pTGI (converted)) was 1.07 µM. For the same compound, the GI50 [35] was 1.78 µM, the LC50 [35] was 5.62 µM and the TGI ([35]; read-out: pTGI (converted)) was 3.16 µM. It also gave a GI50 [36] of 1.66 µM, an LC50 [36] of 5.62 µM and a TGI ([36]; read-out: pTGI (converted)) of 3.02 µM. For the same compound, the GI50 [37] was 0.759 µM, the LC50 [37] was 5.89 µM and the TGI ([37]; read-out: pTGI (converted)) was 2.29 µM. For the same compound, the zone of inhibition at 20 µg/disc [38] was 18 mm, the GI50 [39] was 2.75 µM and the LC50 [39] was over 100 µM. The TGI ([39]; read-out: pTGI (converted)) was 8.91 µM, the GI50 [40] was 1.91 µM and the LC50 [40] was 5.89 µM. For the same compound, the TGI ([40]; read-out: pTGI (converted)) was 3.31 µM, the GI50 [41] was 1.58 µM and the LC50 [41] was 5.89 µM. It also gave a TGI ([41]; read-out: pTGI (converted)) of 3.09 µM.
